Bridges are numbered along the chain shown (N, C = ends). Where no end group is shown, it is not given here.
Legend:
[1] = test system: E. coli 8739; experiment: Salt sensitivity assay; type: cell-based, Escherichia coli; conditions: three independent repeats
Outline: (§1)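 MIC/MBC measured in MHB supplemented with salts, including 150 mM NaCl, 2 mM CaCl₂ or 1 mM MgCl₂. Gram-negative cultures subcultured to OD550 0.4, then diluted to 5×10^5 cfu/ml. Test compound 1–128 μM, 37 °C, 18 h, growth at 550 nm. MBC: wells spotted on agar for 18 h at 37 °C; lowest concentration with no colonies. Three independent repeats.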

[2] = test system: tested Gram-positive bacteria; experiment: Geometric mean of MICs and TI, Gram-positive bacteria; type: cell-based; conditions: geometric mean of the MICs against tested Gram-positive bacteria
Outline: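 Broth dilution against S. aureus NCTC 10788, MRSA NCTC 12493 and E. faecalis NCTC 12697. Overnight cultures subcultured to OD550 0.23 (about 1×10^8 cfu/ml), then diluted to 5×10^5 cfu/ml. Test compound at 1–128 μM, 37 °C, 18 h, growth read at 550 nm. MIC = lowest concentration with no growth. Three independent runs in triplicate. Geometric mean taken across the MICs.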

[3] = test system: three tested E. coli strains; experiment: NPN assay, outer membrane permeabilisation; type: cell-based, Escherichia coli; conditions: 1 × MIC, 2 × MIC, 4 × MIC; 37 °C, 2 h
Outline: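 Log-phase E. coli pelleted at 3000g for 10 min and washed three times in 5 mM HEPES pH 7.2 with 5 mM glucose. Resuspended at 1×10^7 CFU/ml with NPN and test compound at 1×, 2× or 4× MIC. Incubated at 37 °C for 2 h, then fluorescence read at […]. Melittin set 100 % and buffer 0 % permeability. Three independent runs.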

[4] = test system: E. coli 2340; experiment: Salt sensitivity assay; type: cell-based, Escherichia coli; conditions: three independent repeats
Outline: as §1

[5] = test system: E. coli plasmid DNA (pBR322); experiment: DNA binding assay; design: species or system Escherichia coli; conditions: 100 ng plasmid DNA, 37 °C, 1 h, agarose gel electrophoresis
Outline: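 Gel retardation: test compound (final 1–32 μM) incubated with 100 ng E. coli plasmid DNA at 37 °C for 1 h. Buffer: 1 mM EDTA, 10 mM Tris-HCl pH 8.0, 5 % glucose, 50 μg/ml BSA, 20 mM KCl. Resolved by agarose gel electrophoresis in 1 × TAE. A known DNA-binding peptide at equal concentrations served as control.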

[6] = test system: E. coli 2340; experiment: In vivo antibacterial study, G. mellonella larvae model; design: species or system Galleria mellonella; conditions: five days; 10, 20, 40 mg/kg; ten larvae per group
Outline: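 Galleria mellonella larvae injected in the last right proleg with E. coli suspension (1×10^7 CFU/ml). Test compound given 1 h later at 10, 20 or 40 mg/kg. Larvae kept at 37 °C for five days, survival scored daily, ten larvae per group. Rifampin 20 mg/kg was the positive control and sterile PBS the negative control. Three independent experiments.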

[7] = Secondary structure analysis by CD spectrometry; type: physicochemical; conditions: for α helix (%) NH4AC: 50 µM peptide in 10 mM NH4AC; for α helix (%) NH4AC / α helix (%) TFE: CD 190 to 260 nm, K2D3 estimate; for α helix (%) TFE: 50 µM peptide in 50 % TFE (v/v, in 10 mM NH4AC)
Outline: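 CD spectra of test compound (final 50 µM) in 10 mM ammonium acetate, in 50 % TFE (v/v, in 10 mM ammonium acetate), or with LPS O26:B6 (100 µM) in 10 mM ammonium acetate. Scanned 190–260 nm at 100 nm/min, 1 nm bandwidth, 0.5 nm data pitch. Helix content estimated with K2D3.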

[8] = test system: tested E. coli strains; experiment: ONPG assay, inner membrane permeabilisation; type: cell-based, Escherichia coli; conditions: E. coli 8739
Outline: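 E. coli grown in LB with 2 % lactose to log phase, then pelleted. Incubated with test compound while absorbance at 460 nm was monitored continuously at 37 °C. Untreated cells, melittin and solvent-only groups included. Three independent runs, three replicates each.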

[9] = test system: E. coli 13846; experiment: Salt sensitivity assay; type: cell-based, Escherichia coli; conditions: three independent repeats
Outline: as §1

[10] = test system: E. coli 8739, E. coli 13846, and E. coli 2340; experiment: Time-killing kinetic assay; type: cell-based, Escherichia coli
Outline: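 E. coli at 10^6 CFU/ml mixed with test compound at 1×, 2× or 4× MIC. 10 µl aliquots taken into PBS at 0, 5, 10, 20, 30, 60, 90, 120 and 180 min and plated on agar. Colonies counted after 24 h incubation. Three independent sessions, three replicates each.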

With “FFPKVAGVAAKVLKKFCTISKKC (disulfide 17-23 (inferred)) [des-Ala^16-[Lys^4]brevinin−1pl]” the MBC ([1]; 4 µM FeCl3 in MHB medium) was 2 /2, the MIC ([1]; 4 µM FeCl3 in MHB medium) was 2 /2 and the MBC ([1]; 6 µM NH4Cl in MHB medium) was 2 /2. The MIC ([1]; 6 µM NH4Cl in MHB medium) was 2 /2, the MBC ([1]; 8 µM ZnCl2 in MHB medium) was 2 /2 and the MIC ([1]; 8 µM ZnCl2 in MHB medium) was 2 /2. The MBC ([1]; 1 mM MgCl2 in MHB medium) was 32 /32, the MIC ([1]; 1 mM MgCl2 in MHB medium) was 32 /32 and the MBC ([1]; 2 mM CaCl2 in MHB medium) was 8 /8. The MIC ([1]; 2 mM CaCl2 in MHB medium) was 8 /8, the MBC ([1]; 4.5 mM KCl in MHB medium) was 2 /2 and the MIC ([1]; 4.5 mM KCl in MHB medium) was 2 /2. For the same substance, the MBC ([1]; 150 mM NaCl in MHB medium) was 4 /4, the MIC ([1]; 150 mM NaCl in MHB medium) was 4 /4 and the MBC ([1]; Control, MHB medium) was 2 /2. For the same substance, the MIC ([1]; Control, MHB medium) was 2 /2, the “GM G+” value [2] was 80.63 µM and the “outer membrane permeabilisation of the tested E. coli strains” value [3] was “did not induce significant changes”. For the same substance, the MBC ([4]; 4 µM FeCl3 in MHB medium) was 4 /4, the MIC ([4]; 4 µM FeCl3 in MHB medium) was 4 /4 and the MBC ([4]; 6 µM NH4Cl in MHB medium) was 4 /4. For the same substance, the MIC ([4]; 6 µM NH4Cl in MHB medium) was 4 /4, the MBC ([4]; 8 µM ZnCl2 in MHB medium) was 4 /4 and the MIC ([4]; 8 µM ZnCl2 in MHB medium) was 4 /4. For the same substance, the MBC ([4]; 1 mM MgCl2 in MHB medium) was 8 /8, the MIC ([4]; 1 mM MgCl2 in MHB medium) was 8 /8 and the MBC ([4]; 2 mM CaCl2 in MHB medium) was 16 /16. The MIC ([4]; 2 mM CaCl2 in MHB medium) was 16 /16, the MBC ([4]; 4.5 mM KCl in MHB medium) was 2 /2 and the MIC ([4]; 4.5 mM KCl in MHB medium) was 2 /2. The MBC ([4]; 150 mM NaCl in MHB medium) was 4 /4, the MIC ([4]; 150 mM NaCl in MHB medium) was 4 /4 and the MBC ([4]; Control, MHB medium) was 4 /4. For the same substance, the MIC ([4]; Control, MHB medium) was 4 /4, the “concentration of complete retardation of plasmid DNA” value [5] was 16 µM and the “survival rate of infected larvae” value [6] was 90%. The “α helix (%) NH4AC” value [7] was 31.95%, the “α helix (%) TFE” value [7] was 95.28% and the “α helix content in the presence of LPS” value ([7]; LPS (O26:B6, 100 µM) in 10 mM NH4AC, CD, K2D3 prediction) was 95.44%. For the same substance, the “changes in OD values in the ONPG assay (release of cytoplasmic beta-galactosidase)” value [8] was “did not induce obvious changes in OD values”, the MBC ([9]; 4 µM FeCl3 in MHB medium) was 8 /8 and the MIC ([9]; 4 µM FeCl3 in MHB medium) was 8 /8. The MBC ([9]; 6 µM NH4Cl in MHB medium) was 8 /8, the MIC ([9]; 6 µM NH4Cl in MHB medium) was 8 /8 and the MBC ([9]; 8 µM ZnCl2 in MHB medium) was 8 /8. The MIC ([9]; 8 µM ZnCl2 in MHB medium) was 8 /8, the MBC ([9]; 1 mM MgCl2 in MHB medium) was 16 /16 and the MIC ([9]; 1 mM MgCl2 in MHB medium) was 16 /16. For the same substance, the MBC ([9]; 2 mM CaCl2 in MHB medium) was 64 /64, the MIC ([9]; 2 mM CaCl2 in MHB medium) was 64 /64 and the MBC ([9]; 4.5 mM KCl in MHB medium) was 8 /8. The MIC ([9]; 4.5 mM KCl in MHB medium) was 8 /8, the MBC ([9]; 150 mM NaCl in MHB medium) was 8 and the MIC ([9]; 150 mM NaCl in MHB medium) was 4. The MBC ([9]; Control, MHB medium) was 4 /4, the MIC ([9]; Control, MHB medium) was 4 /4 and the “bacteria eradication at 4 × MIC” value ([10]; 4 × MIC) was “almost immediate bacteria eradication upon contact”. For the same substance, the “time to eradicate all cells” value ([10]; 10^6 CFU/ml, peptide 1 × MIC to 4 × MIC, sampled 0 to 180 min, colony count) was at most 10 min and the “time to completely clear the bacteria” value ([10]; at their MICs, three types of E. coli) was at most 1 h.
With “FFPKVAGVAAKV_KK_FCTISKKC (disulfide) [des-Leu^13, Ala^16-[Lys^4]brevinin−1pl]” the “GM G+” value [2] was 256 µM, the “α helix (%) NH4AC” value [7] was 34.65% and the “α helix (%) TFE” value [7] was 95.28%.

From article PMC11437748 (Computational and Structural Biotechnology Journal, 2024)
